Compound activity deposited in PubChem by The Scripps Research Institute Molecular Screening Center.
TAAR1 antagonist = human TAAR1 antagonists, primary screen, Fluo-8 calcium fluorescence, CHO RD-HGA16 cells; inhibition, % at 3 µM; 360,000 compounds, 1.5% hits; antagonist; Trace amine-associated receptor 1 (Homo sapiens), Q96RJ0;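 active = inhibition above a per-plate cutoff, the mean inhibition of test compounds on that plate plus 3 SD, cut at about 49% in these data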;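 also: 0% = DMSO plus EC80 beta-PEA response and 100% = DMSO alone without agonist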
Target sequence (Q96RJ0 whole entry, looked up): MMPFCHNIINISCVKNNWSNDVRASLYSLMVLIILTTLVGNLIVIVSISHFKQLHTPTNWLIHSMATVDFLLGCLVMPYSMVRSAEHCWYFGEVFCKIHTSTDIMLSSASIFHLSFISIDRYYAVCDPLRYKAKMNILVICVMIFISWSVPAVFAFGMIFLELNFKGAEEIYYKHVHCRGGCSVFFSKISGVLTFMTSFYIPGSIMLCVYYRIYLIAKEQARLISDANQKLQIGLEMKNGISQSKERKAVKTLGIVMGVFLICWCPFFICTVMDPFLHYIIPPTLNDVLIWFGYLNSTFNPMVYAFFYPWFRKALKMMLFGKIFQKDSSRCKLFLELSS
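Test system: RD-HGA16 CHO cells with stable hTAAR1 and Gα16 / Probe or stimulus: EC80 β-phenethylamine stimulus / Times: seeding 17-24 h prior, 75-min 37 °C, 30-min RT dye loading / Detection: Fluo-8 calcium-sensitive fluorescence / Read-out basis: % inhibition scaled between DMSO and EC80 PEA controls / Repeats: singlicate, one well per test compound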
OXTR potentiator = human OXTR potentiators, primary screen, fluorescence, CHO-OTR cells, Fluo-8 calcium | Oxytocin receptor (Homo sapiens), P30559 | Fluo-8 calcium fluorescence, potentiator mode; 0% = oxytocin EC15, 100% = EC100 | activation, % at 3 µM | 320,000 compounds, 0.061% hits;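 active = activation above that plate's cutoff, the mean activation of tested compounds plus 3 SD, cut at about 6.6% in these data, passing the limit was not always enough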;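 also: 100% uses oxytocin at 75 nM as the full agonist control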
Target sequence (P30559 whole entry, looked up): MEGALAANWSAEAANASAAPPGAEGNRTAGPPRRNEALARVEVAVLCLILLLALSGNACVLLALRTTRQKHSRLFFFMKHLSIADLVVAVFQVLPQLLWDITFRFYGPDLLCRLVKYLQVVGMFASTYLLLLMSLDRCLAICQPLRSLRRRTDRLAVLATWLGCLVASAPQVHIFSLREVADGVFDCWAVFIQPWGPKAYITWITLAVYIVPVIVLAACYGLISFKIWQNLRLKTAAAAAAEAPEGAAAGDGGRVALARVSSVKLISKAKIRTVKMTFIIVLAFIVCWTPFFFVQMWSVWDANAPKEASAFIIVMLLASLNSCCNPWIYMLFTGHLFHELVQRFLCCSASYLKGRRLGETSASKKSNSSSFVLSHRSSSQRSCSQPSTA
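Measured by – Fluo-8 calcium dye fluorescence · Test system – human OTR in CHO cells · Dosing – one concentration, 3.0 µM compound · Controls – EC15 oxytocin alone as 0%, 75 nM oxytocin as 100% · Evaluation – normalized max/min fluorescence ratio, % activation · Timing – 6 min pre-incubation, 100 s read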
TAAR1 ag = human TAAR1 agonists, primary screen, Fluo-8 calcium fluorescence, CHO RD-HGA16 cells; vehicle wells 0%, saturating PEA agonist 100%; activation, % at 3 µM; 360,000 compounds, 0.99% hits;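 active = activation above the mean activation of all test compounds in the run plus 3 SD, cut at about 38% in these data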
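System: CHO-derived RD-HGA16 cells with stable Gα16 and human TAAR1. Times: 17-24 h plating, Fluo-8 75 min 37 °C, 30 min RT. Measured by: calcium-sensitive Fluo-8 signal, excitation 470-495, emission 515-575 nm. Read-out basis: % activation relative to PEA EC100 response. Control set: DMSO and PEA EC100. Repeats: no replicates (n 1).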
V1R ag counter = agonists of human V1a receptor, primary screen, counter-screen for OXTR agonist project, fluorescence, CHO-V1R cells | Vasopressin V1a receptor (Homo sapiens), P37288 | 320,000 compounds, 0.25% hits | activation, % at 3 µM | Fluo-8 calcium fluorescence, agonist mode; 0% DMSO, 100% 3 nM vasopressin;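 active = activation above the mean activation of all tested compounds plus 3 SD, per screening run, cut at about 20% in these data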;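 also: signal is peak over basal fluorescence ratio across a 100 second FLIPR read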
OXTR agonist = human OXTR agonists, primary screen, fluorescence, CHO-OTR cells, Fluo-8 calcium. Oxytocin receptor (Homo sapiens), P30559. Fluo-8 calcium fluorescence; normalized: DMSO 0%, oxytocin 100%. activation, % at 3 µM. 320,000 compounds, 0.32% hits. AID 2435, 2010;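 active = activation above the mean of all tested compounds plus 3 SD, cutoff set per screening run, cut at about 20% in these data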;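 also: peak over basal fluorescence ratio from a 100 s FLIPR kinetic read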
Active calls of the source: *; nt = no result given. Sampled rows, rich in hits. Any-hit rate of the full collection: about 2.3%.

SMILES | TAAR1 antagonist | OXTR potentiator | TAAR1 ag | V1R ag counter | OXTR agonist
CCOc1ccccc1NC(=O)C(Sc1ccccc1)c1ccccc1 (stereo not drawn) | 57* | -17 | 12 | 3 | 0
COc1ccc(Nc2nc(C)cc(-c3cc(-c4ccccc4)on3)n2)cc1 | -9 | -4 | 7 | 1 | 1
C[C@@H]1CN([C@H](C)CO)C(=O)CCCn2cc(nn2)CO[C@H]1CN(C)C(=O)Nc1ccccc1 | -17 | nt | 2 | nt | nt
Cn1nc(C(C)(C)C)cc1N1C(=O)CCC1(C)C(=O)NCc1ccccc1 (stereo not drawn) | -9 | nt | 2 | nt | nt
COc1ccccc1NC(=O)CSc1nnc(CC(=O)Nc2ccccc2C)n1C | -18 | -3 | 3 | 0 | -1
Cc1cc(C)cc(-n2c(C)cc(C(=O)CSc3nnnn3C)c2C)c1 | 44 | -23 | 38* | 3 | 7
CCOC(=O)c1[nH]c2ccc(OC)cc2c1NC(=O)CN1CCN(c2ccccn2)CC1 | nt | -6 | nt | 0 | 0
CC1=C(C)/C(=N\OS(=O)(=O)c2ccc(C)cc2)C=CC1=O | 52* | -10 | 6 | 2 | 9
CCCCCCCCCCOC(=O)Cn1c(COc2ccc(Cl)cc2)[n+](C)c2ccccc21 | 32 | -11 | 47* | 18 | 17
COc1cc(NC(=O)NCCN2CCN(c3ccc(Cl)cc3)CC2)ccc1C | 36 | -20 | 48* | 35* | 22*
CC(C)NC(=O)N(C)C[C@@H]1Oc2cc(C#Cc3ccccn3)ccc2S(=O)(=O)N([C@@H](C)CO)C[C@H]1C | -10 | nt | 5 | nt | nt
CC(Sc1nccn1C)C(=O)c1ccc(Br)cc1 (stereo not drawn) | -15 | 4 | -1 | 0 | 0
Oc1ccc(Cl)cc1CNCc1ccc(Cl)cc1 | 8 | -10 | 49* | 4 | 15
COc1ccc(Cc2nnc(NC(=O)CSc3ccc(C)cc3)s2)cc1 | -13 | 1 | 8 | 0 | 1
CCN(CC(=O)Nc1c(F)cccc1F)C(=O)CCCOc1ccccc1 | -19 | nt | 2 | nt | nt
COc1cc(OC)c(/C=N/NC(N)=S)cc1Br | -2 | -4 | -1 | -1 | -2
CCN1C(=O)c2cccc3c(N)ccc(c23)C1=O | 42 | -10 | 136* | 104* | 77*
COc1ccc(-c2[nH]nc3nc(N4CCN(C(=O)c5ccoc5)CC4)cc(C(F)(F)F)c23)cc1 | 49* | nt | 5 | nt | nt
CN(CC(=O)Nc1cccc(F)c1)C(=O)c1cccc2ccccc12 | -4 | 0 | 3 | 2 | 1
O=C(COC(=O)c1cc(Br)ccc1O)Nc1ccc2c(c1)OCCO2 | 51* | -8 | 14 | 4 | 2
CCOc1ccc(-c2c(C(=O)N/N=C/c3ccncc3)nnn2-c2nonc2N)cc1 | -29 | -6 | 13 | 5 | 0
CC(CC(=O)N1CCN(c2ccccc2)CC1)S(=O)(=O)c1ccc2c(c1)NC(=O)CO2 (stereo not drawn) | 53* | -10 | 17 | 14 | 11
CC(=O)c1ccc(NC(=O)C2CC(=O)N(C(C)C)C2)cc1 (stereo not drawn) | -8 | -10 | 1 | 0 | 1
CN(C)CCCN(C(=O)COc1ccccc1)c1nc2ccc(F)cc2s1 | 0 | -3 | 11 | 1 | 4
O=C1Nc2ccccc2/C1=C\C(=O)c1ccccc1 | 20 | -22 | 12 | 1 | 0
SMILES | TAAR1 antagonist | OXTR potentiator | TAAR1 ag | V1R ag counter | OXTR agonist
COC(=O)c1cc2c(C)c(C)c3ccccn3c-2c1C(=O)OC | 63* | -19 | 17 | 1 | -2
Cc1ccc(C(C(=O)NCc2ccc(F)cc2)N(CCCO)C(=O)C2COc3ccccc3O2)o1 (stereo not drawn) | 52* | -16 | 16 | 2 | 2
CCOc1ccccc1NC(=O)c1ccccc1-c1nc(-c2ccccc2OC)no1 | 66* | -12 | 11 | 0 | -3
COC(=O)CCn1nc(-c2ccc(C)cc2)c2ccccc2c1=O | -28 | -8 | 0 | -2 | -1
Cc1ccc(/C=N/NC(=O)c2nnn(-c3nonc3N)c2C(C)C)o1 | 3 | -10 | 38* | 1 | 2
CCN(CC(=O)NCc1ccc2c(c1)OCO2)S(=O)(=O)c1ccc(F)cc1 | 20 | -5 | -3 | 1 | 2
COCCN(CCOC)C(=O)[C@H](CCc1ccccc1)NC(=O)[C@H]1O[C@@H](n2cnc3c(N)ncnc32)[C@H](O)[C@@H]1O | -7 | nt | 0 | nt | nt
Cc1cccc(NC(=O)c2cc(-c3ccc(C)s3)nc3ccccc23)n1 | 51* | -3 | 10 | 0 | -2
CCCCCCCCN1C(=O)[C@@H](CC(=O)NCc2ccc(OC)c(OC)c2)C[C@@]2(C(=O)OC)C1=C[C@H](C(C)(C)C)O[C@@H]2C | -39 | nt | -2 | nt | nt
COc1ccc2oc(C(=O)NCCc3ccccc3)c(C)c2c1 | -4 | 4 | 3 | -1 | -2
CCN(C[C@H]1N[C@@](CC)(C(=O)OC)[C@H]2C(=O)N(Cc3ccccc3)C(=O)[C@@H]12)C(=O)c1ccc(C)cc1 | 50* | 6 | 11 | -1 | -2
COc1ccc(CCC(=O)Nc2cccc(S(=O)(=O)N3CCOCC3)c2)cc1OC | -35 | nt | 5 | nt | nt
CC(C)CCN1C(=O)c2cccc3c(N)ccc(c23)C1=O | 78* | -20 | 149* | 170* | 128*
CCOC(=O)N1CCN(CC(O)COc2ccccc2C(C)C)CC1 (stereo not drawn) | 8 | -7 | 7 | 1 | 0
OCCNC(=S)NCCc1ccccc1 | -11 | -16 | 14 | 0 | -1
Cc1ccc(C(=O)OCC(=O)c2c[nH]c3ccccc23)cc1 | 5 | -10 | 3 | 0 | 1
CCc1cnc(Nc2nc(C(N)c3ccccc3Cl)cs2)nc1 (stereo not drawn) | -11 | nt | 29 | nt | nt
O=C(Cn1cnc2ccccc2c1=O)NCCCN1CCCC1=O | 0 | -6 | 0 | 1 | 1
Oc1ccc(-c2nc3ccccn3c2NCc2ccco2)cc1 | 52* | -4 | 19 | 2 | 1
Cc1c(CN2CCC(CO)(CCOc3ccccc3)CC2)[nH]c2c(Cl)cccc12 | 26 | -17 | 41* | 8 | 13
